Measles CPE: protection of cells from measles virus; Measles virus-infected cells, CPE protection, absorbance; protection (pct of control), % at 4 µM; 140,000 compounds, 1.5% hits; AID 841; in the data active = protection mostly above about 24%, no sharp cut-off; inactive = mostly below about 26%
Yeast life ext: yeast lifespan extension; S. cerevisiae growth with nicotinamide, OD615; deaD strain in restrictive glucose medium; inhibition of the nicotinamide effect, % at 10 µM; 130,000 compounds, 0.68% hits;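 active = inhibition above a set limit, placed 3 SD over the median of all compounds, cut at about 26% in these data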;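 also: 0% = nicotinamide-treated wells and 100% = cells grown without nicotinamide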
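System: Modified budding yeast, DeaD strain | Buffer or medium: Restrictive glucose medium | Also added: 1.5 mM nicotinamide | Doses: 10 µM single point, 0.25% DMSO | Schedule: 48 h compound exposure at 30 °C, humidified | Detection: Absorbance at 615 nm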
Yeast growth inh: chemicals that inhibit yeast BB579 growth in restrictive medium (lifespan-shortening candidates) | S. cerevisiae BB579 growth, OD615, 48 h | inhibition, % at 10 µM | 140,000 compounds, 0.51% hits;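 active = inhibition above a set limit, 3 SD over the mean compound inhibition, cut at about 44% in these data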
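Test system: Saccharomyces cerevisiae DeaD strain BB579, replicative lifespan model yeast | Buffer or medium: Restrictive CSMM-D medium | Doses: One dose, 10 µM compound with 0.25% DMSO | Incubation: 48 h exposure, 30 °C | Detection: Culture absorbance at 615 nm | Control set: Amphotericin B at 10 µg/mL as positive control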
sEH act: increases human soluble epoxide hydrolase activity. P34913. purified human sEH enzymatic activity, activator screen. activation, % at 2 µM. 91,000 compounds, 0.04% hits. AID 717; in the data active = activation above about 37%
Target sequence (P34913 whole entry, looked up): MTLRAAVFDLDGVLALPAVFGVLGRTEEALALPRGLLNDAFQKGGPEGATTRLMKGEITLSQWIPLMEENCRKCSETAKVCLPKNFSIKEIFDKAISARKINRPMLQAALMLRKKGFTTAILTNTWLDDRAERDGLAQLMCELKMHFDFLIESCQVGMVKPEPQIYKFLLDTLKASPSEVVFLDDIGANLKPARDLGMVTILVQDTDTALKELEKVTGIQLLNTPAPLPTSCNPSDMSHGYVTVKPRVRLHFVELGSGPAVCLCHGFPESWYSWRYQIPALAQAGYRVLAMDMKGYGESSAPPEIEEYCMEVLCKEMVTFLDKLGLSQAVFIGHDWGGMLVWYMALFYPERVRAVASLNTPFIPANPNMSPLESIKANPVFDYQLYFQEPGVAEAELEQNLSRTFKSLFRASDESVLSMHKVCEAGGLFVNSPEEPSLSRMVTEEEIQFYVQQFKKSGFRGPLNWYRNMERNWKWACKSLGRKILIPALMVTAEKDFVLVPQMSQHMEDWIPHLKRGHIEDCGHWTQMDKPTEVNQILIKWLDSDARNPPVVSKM
SDO1 yeast rescue: restores growth of sdo1-depleted yeast | 140,000 compounds, 0.21% hits | z-score at 10 µM | S. cerevisiae sdo1-depleted JHY4D growth rescue, OD600 30 h; active compounds read high; pdr5 snq2 efflux-pump mutant strain;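 active = z-score above 3 at both the 24 hr and the 30 hr optical density reads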;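 also: z-score against mean and SD of all compound wells on the same plate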
sEH inhibitor: inhibitors of human soluble epoxide hydrolase; inhibition, % at 2 µM; AID 707; recombinant human sEH enzymatic activity assay; 91,000 compounds, 0.34% hits; in the data active = inhibition above about 80%
Starred values were filed as active, the others as inactive. A selection: hits, their analogues and other compounds. The true share with any hit is near 3%.

Cc1cc(C)c(NC(=O)c2cc3c(nc4sccn43)s2)c(C)c1 was read as Measles CPE 28.0*, Yeast life ext -8.2, Yeast growth inh -25.8, sEH act 0.8, SDO1 yeast rescue -0.84 and sEH inhibitor 0.8.
`O=C(CCc1ccccc1)Nc1ccc(NC(=O)c2ccco2)nc1` gave Measles CPE 25.4*, Yeast life ext -32.9, Yeast growth inh 6.0, sEH act -3.5, SDO1 yeast rescue -0.36 and sEH inhibitor 4.2.
Screening O=C(Nc1ccccc1C(=O)NCc1ccco1)c1ccccc1 returned Measles CPE 13.2, Yeast life ext -15.4, Yeast growth inh -12.1, sEH act 9.6, SDO1 yeast rescue -0.24 and sEH inhibitor -8.3.
For Clc1ccc(SCc2cc(-c3ccc(Cl)cc3)on2)cc1 the results were Measles CPE 9.7, Yeast life ext -13.7, Yeast growth inh -37.6, sEH act 2.3, SDO1 yeast rescue -0.27 and sEH inhibitor -0.3.
For CCCCn1c(N)c(N(CCC(C)C)C(=O)CSc2nnc3ccccn23)c(=O)[nH]c1=O the results were Measles CPE 10.9, Yeast life ext -18.2, Yeast growth inh -46.5 and SDO1 yeast rescue 1.31.
CC(=O)NCCOc1cccc(OCCNC(C)=O)c1 was read as Measles CPE 6.8, Yeast life ext -1.4, Yeast growth inh -31.1, sEH act 25.1, SDO1 yeast rescue 0.46 and sEH inhibitor -23.3.
Cc1cccc(Oc2cc(NC(=O)c3ccccc3)cc([N+](=O)[O-])c2)c1 was read as Measles CPE 6.8, Yeast life ext -27.1, Yeast growth inh -69.4, sEH act -8.6, SDO1 yeast rescue -2.19 and sEH inhibitor 10.8.
Screening COC(=O)C1CCN(S(=O)(=O)c2ccc(OC)cc2)CC1 returned Measles CPE 7.5, Yeast life ext 7.2, Yeast growth inh -52.4, sEH act 0.2, SDO1 yeast rescue 1.29 and sEH inhibitor -2.1.
Cc1cc2c(cc1C)/C(=C\C(N)=O)NC(C)(C)C2 was read as Measles CPE 44.4*, Yeast life ext -9.0, Yeast growth inh 2.6 and SDO1 yeast rescue -0.76.
For CCOc1ccccc1CNC(=O)c1nn(CC)cc1[N+](=O)[O-] the results were Measles CPE 6.3, Yeast life ext 7.2, Yeast growth inh -20.1 and SDO1 yeast rescue 0.53.
Screening N#Cc1cccc(NC(=O)Cn2c3[n+](c4ccc(C(F)(F)F)cc42)CCCCC3)c1 returned Measles CPE 39.7, Yeast life ext -1.5, Yeast growth inh -14.3 and SDO1 yeast rescue 0.31.
O=C(N/N=C/c1cn(-c2ccccc2)nc1-c1cccs1)c1ccccc1F was read as Measles CPE 5.1, Yeast life ext -3.6, Yeast growth inh -18.3 and SDO1 yeast rescue -1.78.
O=C(CCC1CCCCC1)NCc1ccncc1 was read as Measles CPE 12.6, Yeast life ext 3.1, Yeast growth inh -20.5, sEH act -22.5, SDO1 yeast rescue 0.65 and sEH inhibitor 21.1.
Screening CCOc1ccc(CCNC(=O)COC(=O)c2nc3nc(C)cc(C)n3n2)cc1OCC returned Measles CPE 3.6, Yeast life ext -0.9, Yeast growth inh -32.6 and SDO1 yeast rescue 0.51.
Screening Cc1ccc(NC(C#N)c2ccccc2OCc2ccccc2)cc1 (stereo not drawn) returned Measles CPE 15.8, Yeast life ext 6.3, Yeast growth inh -25.6, sEH act 2.4, SDO1 yeast rescue 1.34 and sEH inhibitor 0.2.
`CCCCN1CCc2[nH]c(=S)[nH]c(=O)c2C1` gave Measles CPE 7.3, Yeast life ext 1.6, Yeast growth inh -7.5 and SDO1 yeast rescue 0.23.
Screening Cc1ccc(NC(=O)CCC(=O)NNC(=O)c2ccco2)c(C)c1 returned Measles CPE 25.3*, Yeast life ext -6.8, Yeast growth inh -2.6, sEH act 6.8, SDO1 yeast rescue -0.88 and sEH inhibitor -2.4.
`CN(C)S(=O)(=O)c1cccn1-c1ncc(C(F)(F)F)cc1Cl` gave Measles CPE 43.1*, Yeast life ext -5.7, Yeast growth inh -1.4, sEH act 3.8, SDO1 yeast rescue 1.73 and sEH inhibitor -5.9.
`CC(C)c1ccccc1OCC(=O)NCC(c1cccs1)N1CCOCC1` (stereo not drawn) gave Measles CPE 29.5*, Yeast life ext -2.9, Yeast growth inh -29.2, sEH act 8.1, SDO1 yeast rescue -0.28 and sEH inhibitor -9.3.
